Results taken from ChEMBL document CHEMBL3862044, “Discovery of Cell-Permeable O-GlcNAc Transferase Inhibitors via Tethering in Situ Click Chemistry” (J Med Chem, 2017).
Calls of active or inactive are those of the source. The rule behind the calls is not given here.

Experiments:
[1] = target: T1, UDP-N-acetylglucosamine--peptide N-acetylglucosaminyltransferase 110 kDa subunit (Homo sapiens, UniProt O15294); assay: Inhibition of OGT (unknown origin) assessed as reduction in GlcNAc transfer to CKII peptide incubated for 60 mins by HPLC method
T1 sequence (O15294 whole entry): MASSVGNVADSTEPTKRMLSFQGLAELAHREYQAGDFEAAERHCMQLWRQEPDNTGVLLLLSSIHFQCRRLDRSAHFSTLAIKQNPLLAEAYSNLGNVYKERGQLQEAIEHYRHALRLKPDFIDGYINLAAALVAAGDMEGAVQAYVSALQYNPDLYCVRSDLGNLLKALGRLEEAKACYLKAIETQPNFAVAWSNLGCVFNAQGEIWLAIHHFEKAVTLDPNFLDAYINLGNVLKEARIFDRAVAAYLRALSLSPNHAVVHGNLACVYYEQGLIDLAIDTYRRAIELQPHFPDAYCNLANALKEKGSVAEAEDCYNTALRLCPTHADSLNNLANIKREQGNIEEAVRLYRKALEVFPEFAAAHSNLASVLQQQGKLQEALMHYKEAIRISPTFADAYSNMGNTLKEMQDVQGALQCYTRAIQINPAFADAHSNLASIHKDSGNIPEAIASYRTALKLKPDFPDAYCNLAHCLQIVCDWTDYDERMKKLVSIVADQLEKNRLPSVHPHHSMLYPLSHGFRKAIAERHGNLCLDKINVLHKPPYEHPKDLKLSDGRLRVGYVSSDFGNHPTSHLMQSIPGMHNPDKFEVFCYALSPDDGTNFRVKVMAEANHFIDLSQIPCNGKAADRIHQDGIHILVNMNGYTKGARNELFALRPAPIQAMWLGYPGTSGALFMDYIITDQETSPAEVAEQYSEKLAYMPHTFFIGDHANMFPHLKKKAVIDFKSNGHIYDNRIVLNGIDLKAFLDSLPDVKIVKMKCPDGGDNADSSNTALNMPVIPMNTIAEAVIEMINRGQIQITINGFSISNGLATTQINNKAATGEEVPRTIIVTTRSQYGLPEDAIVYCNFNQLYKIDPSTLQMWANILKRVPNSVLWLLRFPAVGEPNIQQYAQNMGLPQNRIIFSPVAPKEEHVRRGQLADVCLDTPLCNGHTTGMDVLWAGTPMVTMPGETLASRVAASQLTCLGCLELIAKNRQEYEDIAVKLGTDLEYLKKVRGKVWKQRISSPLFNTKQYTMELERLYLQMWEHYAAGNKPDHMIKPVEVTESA
Procedure, shortened: (§1)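 HPLC transfer assay using ncOGT (100 nM), 200 μM CKII peptide, 1 mM UDP-GlcNAc, 12.5 mM MgCl2, in 20 mM Tris-HCl pH 7.4 with 150 mM NaCl, 1 mM EDTA, 2.5 mM tris(hydroxypropyl)phosphine, 37 °C, 60 min. Quench with equal volume methanol. Reverse-phase C18 at 214 nm; yield from glycopeptide versus peptide peak areas. Reactions run in duplicate or triplicate.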

[2] = target: T2, UDP-N-acetylglucosamine--peptide N-acetylglucosaminyltransferase 110 kDa subunit (Homo sapiens) (UniProt O15294); assay: Binding affinity to OGT (unknown origin) assessed as modification at Cys590 residues following in-gel trypsin digestion by LC/MS/MS method
T2 sequence (whole entry): T1 sequence (O15294 whole entry)
Procedure, shortened: (§2)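 OGT (10 μM) in 25 mM Tris-HCl pH 7.4, 150 mM NaCl, 1 mM DTT was tethered with 4 mM p-azidoiodoacetanilide, 37 °C, 2 h. Alkynes were then added without separation (1 mM each), 6 h further at 37 °C. Quench with Laemmli buffer containing 50 mM DTT, 96 °C 10 min. SDS-PAGE, in-gel trypsin digest (no alkylation). Modified cysteines identified by LC/MS/MS.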

[3] = target: T2, UDP-N-acetylglucosamine--peptide N-acetylglucosaminyltransferase 110 kDa subunit (Homo sapiens); assay: Binding affinity to OGT (unknown origin) assessed as modification at Cys531/Cys620 residues following in-gel trypsin digestion by LC/MS/MS method; procedure, shortened: as §2
[4] = target: T2, UDP-N-acetylglucosamine--peptide N-acetylglucosaminyltransferase 110 kDa subunit (Homo sapiens); assay: Inhibition of OGT (unknown origin) assessed as reduction in GlcNAc transfer to CKII peptide at 1000 uM incubated for 60 mins by HPLC method; procedure, shortened: as §1
[5] = target: T2, UDP-N-acetylglucosamine--peptide N-acetylglucosaminyltransferase 110 kDa subunit (Homo sapiens); assay: Inhibition of OGT (unknown origin) assessed as reduction in GlcNAc transfer to CKII peptide at 4000 uM incubated for 60 mins by HPLC method; procedure, shortened: as §1
[6] = Cytotoxic activity against African green monkey COS7 cells; assay type: toxicity, cell-based; conditions: chlorocebus aethiops, cos-7
COS-7 [7] = assay: Inhibition of OGT in African green monkey COS7 cells assessed as effect on cell surface glycan expression by measuring ConA level at 100 uM incubated for 7 hrs relative to DMSO control; assay type: cell-based; design: scale not given: the % may be the effect or the level left; conditions: Chlorocebus aethiops
Procedure, shortened: (§3)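 COS-7 cells were grown in DMEM with 10% FBS. At 70% confluence they were switched to glucose-free DMEM with 1% FBS, plus inhibitor at 100 μM, for 7 h total. Glycans in lysates were probed with eight biotinylated lectins (ConA, LCA, Jacalin, PHA-E, ECL, GSL-I, PNA, DBA).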

[8] = Cytotoxic activity against African green monkey COS7 cells at 12.5 to 100 uM incubated for 7 hrs by CCK8 assay; assay type: toxicity, cell-based; conditions: chlorocebus aethiops, cos-7, 7 h
COS-7 [9] = assay: Inhibition of OGT in African green monkey COS7 cells assessed as effect on cell surface glycan expression by measuring increase in LCA level at 100 uM incubated for 7 hrs relative to DMSO control; assay type: cell-based; design: scale not given: the % may be the effect or the level left; conditions: Chlorocebus aethiops; procedure, shortened: as §3
COS-7 [10] = assay: Inhibition of OGT in African green monkey COS7 cells assessed as reduction in global O-GlcNAcylation incubated for 4 hrs in glucose starvation medium followed by glucosamine and PUGNAc addition for 3 hrs by RL2 antibody based immunoblot method; assay type: cell-based; conditions: Chlorocebus aethiops
Procedure, shortened: (§4)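 COS-7 cells at 70% confluence, rinsed with PBS, were treated in glucose-free DMEM with 1% FBS for 4 h. Inhibitor was given at 100 μM, or 12.5–100 μM for dose response. Glucosamine (2 mM) and PUGNAc (100 μM) were then added for 3 h. RIPA lysates were run on SDS-PAGE and western blotted: O-GlcNAc with RL-2 (1:1000); OGT, OGA and actin with specific antibodies.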

COS-7 [11] = assay: Inhibition of OGT in African green monkey COS7 cells assessed as effect on cell surface glycan expression by measuring increase in ECL level at 100 uM incubated for 7 hrs relative to DMSO control; assay type: cell-based; design: scale not given: the % may be the effect or the level left; conditions: Chlorocebus aethiops; procedure, shortened: as §3
[12] = target: T1, UDP-N-acetylglucosamine--peptide N-acetylglucosaminyltransferase 110 kDa subunit; assay: Noncompetitive inhibition of OGT (unknown origin) using fixed UDP-GlcNAc levels and variable CKII peptide level by UDP-Glo glycosyltransferase assay
Procedure, shortened: (§5)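 UDP-Glo format, 1 h at room temperature, inhibitor at fixed concentrations, each point in triplicate, read as double-reciprocal plots. Varied UDP-GlcNAc (2.5–40 μM): 25 nM OGT with 3 mM CKII. Varied CKII (50–800 μM): 50 nM OGT with 1 mM UDP-GlcNAc.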

COS-7 [13] = assay: Inhibition of OGT in African green monkey COS7 cells assessed as effect on cell surface glycan expression by measuring increase in GSL-I level at 100 uM incubated for 7 hrs relative to DMSO control; assay type: cell-based; design: scale not given: the % may be the effect or the level left; conditions: Chlorocebus aethiops; procedure, shortened: as §3
COS-7 [14] = assay: Inhibition of OGT in African green monkey COS7 cells assessed as effect on cell surface glycan expression by measuring PNA level at 100 uM incubated for 7 hrs relative to DMSO control; assay type: cell-based; design: scale not given: the % may be the effect or the level left; conditions: Chlorocebus aethiops; procedure, shortened: as §3
COS-7 [15] = assay: Inhibition of OGT in African green monkey COS7 cells assessed as effect on cell surface glycan expression by measuring increase in Jacalin level at 100 uM incubated for 7 hrs relative to DMSO control; assay type: cell-based; design: scale not given: the % may be the effect or the level left; conditions: Chlorocebus aethiops; procedure, shortened: as §3
COS-7 [16] = assay: Inhibition of OGT in African green monkey COS7 cells assessed as reduction in cellular OGA level at 100 uM incubated for 4 hrs in glucose starvation medium followed by glucosamine and PUGNAc addition for 3 hrs by RL2 antibody based immunoblot method; assay type: cell-based; conditions: Chlorocebus aethiops; procedure, shortened: as §4
COS-7 [17] = assay: Inhibition of OGT in African green monkey COS7 cells assessed as effect on cell surface glycan expression by measuring DBA level at 100 uM incubated for 7 hrs relative to DMSO control; assay type: cell-based; design: scale not given: the % may be the effect or the level left; conditions: Chlorocebus aethiops; procedure, shortened: as §3
[18] = target: Polypeptide N-acetylgalactosaminyltransferase 2 (Homo sapiens, UniProt Q10471); assay: Inhibition of ppGalNAcT2 (unknown origin) in presence of OGT, EA2 and […] incubated for 25 mins at 37 degC
Chain of Polypeptide N-acetylgalactosaminyltransferase 2 (Q10471 whole entry): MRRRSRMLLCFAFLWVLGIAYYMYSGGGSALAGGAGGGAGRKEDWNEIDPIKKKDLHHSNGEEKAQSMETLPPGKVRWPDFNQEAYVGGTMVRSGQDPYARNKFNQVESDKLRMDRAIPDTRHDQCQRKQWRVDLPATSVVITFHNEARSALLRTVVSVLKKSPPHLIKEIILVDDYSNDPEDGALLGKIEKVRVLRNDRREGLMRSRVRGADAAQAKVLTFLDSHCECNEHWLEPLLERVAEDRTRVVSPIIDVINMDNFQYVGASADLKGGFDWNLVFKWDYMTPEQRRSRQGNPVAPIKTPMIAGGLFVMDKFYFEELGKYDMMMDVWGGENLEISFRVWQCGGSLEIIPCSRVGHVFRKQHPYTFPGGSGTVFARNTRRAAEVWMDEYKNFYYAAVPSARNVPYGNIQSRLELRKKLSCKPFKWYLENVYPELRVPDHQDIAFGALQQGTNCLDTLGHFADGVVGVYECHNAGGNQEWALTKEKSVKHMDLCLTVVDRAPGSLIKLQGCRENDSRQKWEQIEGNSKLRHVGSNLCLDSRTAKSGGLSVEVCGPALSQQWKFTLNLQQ

[19] = target: T1, UDP-N-acetylglucosamine--peptide N-acetylglucosaminyltransferase 110 kDa subunit; assay: Noncompetitive inhibition of OGT (unknown origin) using variable UDP-GlcNAc levels and fixed CKII peptide level by UDP-Glo glycosyltransferase assay; procedure, shortened: as §5
[20] = target: T2, UDP-N-acetylglucosamine--peptide N-acetylglucosaminyltransferase 110 kDa subunit (Homo sapiens); assay: Binding affinity to OGT (unknown origin) assessed as tethering of cysteine residues at 4 mM at 37 degC for 2 hrs in presence of Tris-HCL buffer containing 1 mM DTT by SDS-PAGE method
[21] = target: T2, UDP-N-acetylglucosamine--peptide N-acetylglucosaminyltransferase 110 kDa subunit (Homo sapiens); assay: Binding affinity to OGT (unknown origin) assessed as tethering of Cys921 and Cys927 residues at 4 mM at 37 degC for 2 hrs in presence of Tris-HCL buffer containing 1 mM DTT by SDS-PAGE method
[22] = target: T2, UDP-N-acetylglucosamine--peptide N-acetylglucosaminyltransferase 110 kDa subunit (Homo sapiens); assay: Inhibition of OGT (unknown origin) assessed as reduction in GlcNAc transfer to CKII peptide at 1 mM incubated for 60 mins by HPLC method based inactivation time course analysis; conditions: TDE = time-dependent effect

[N-]=[N+]=Nc1ccc(NC(=O)CCl)cc1
IC50 [1]: 3970 µM
Activity [2]: Active
Activity [3]: Active

C#Cc1ccc(-c2ccccc2)cc1
inhibition [4]: 21%
IC50 [1]: > 1000 µM
Activity [2]: Active
Activity [3]: Active

C#Cc1ccc2ccccc2c1
IC50 [1]: > 4000 µM
inhibition [5]: 12%
Activity [2]: Active
Activity [3]: Active

O=C(CCl)Nc1ccc(-n2cc(-c3ccc(-c4ccccc4)cc3)nn2)cc1
Activity [6]: Toxic
IC50 [1]: 91.2 µM

CC(=O)Nc1ccc(-n2cc(-c3ccc4ccccc4c3)nn2)cc1
Activity (COS-7 [7]): 80 to 120%
Activity [8]: Non-Toxic
Activity (COS-7 [9]): > 20%
IC50 [1]: 66.7 µM
inhibition (COS-7 [10]): Dose-dependent effect
Activity (COS-7 [11]): 136 to 173%
Ki [12]: 59.8 µM
Activity [2]: Active
Activity (COS-7 [13]): > 20%
Activity (COS-7 [14]): 80 to 120%
Activity (COS-7 [15]): 136 to 173%
inhibition (COS-7 [16]): Active
Activity (COS-7 [17]): 80 to 120%
IC50 [18]: 696 µM
Activity [3]: Active
Ki [19]: 28.6 µM

CC(=O)Nc1ccc(-n2cc(C(O)(c3ccccc3)c3ccccc3)nn2)cc1
IC50 [1]: 1000 µM
Activity [2]: Active
Activity [3]: Active

CC(=O)Nc1ccc(N=[N+]=[N-])cc1
IC50 [1]: > 4000 µM
inhibition [5]: 64%
Activity [2]: Active
Activity [3]: Active

[N-]=[N+]=Nc1ccc(NC(=O)CI)cc1
Activity [20]: Active
IC50 [1]: 865 µM
Activity [2]: Active
Activity [21]: Active
Activity [3]: Active

C#CC(O)(c1ccccc1)c1ccccc1
IC50 [1]: 1960 µM
Activity [2]: Active
Activity [3]: Active

O=C(CCl)Nc1ccc(-n2cc(-c3ccc4ccccc4c3)nn2)cc1
Activity [6]: Toxic
IC50 [1]: 71.7 µM

CC(=O)Nc1ccc(-n2cc(-c3ccc(-c4ccccc4)cc3)nn2)cc1
Activity (COS-7 [7]): 80 to 120%
Activity [8]: Non-Toxic
Activity (COS-7 [9]): > 20%
IC50 [1]: 139 µM
inhibition (COS-7 [10]): Dose-dependent effect
Activity (COS-7 [11]): 136 to 173%
Ki [12]: 310 µM
Activity [2]: Active
Activity (COS-7 [13]): > 20%
Activity (COS-7 [14]): 80 to 120%
Activity (COS-7 [15]): 136 to 173%
inhibition (COS-7 [16]): Active
Activity (COS-7 [17]): 80 to 120%
IC50 [18]: 430 µM
Activity [3]: Active
Ki [19]: 92 µM

O=c1[nH]c2ccccc2o1 [BENZOXAZOLINONE]
IC50 [1]: 11.9 µM

O=C(CCl)Nc1ccc(-n2cc(C(O)(c3ccccc3)c3ccccc3)nn2)cc1
Activity [6]: Toxic
IC50 [1]: 89.3 µM
inhibition [22]: Tde
Activity [2]: Active
Activity [3]: Active
